Structures are written as SMILES.

The target in test [1] is GABA-A receptor; anion channel. The test can be described thus: Displacement of [3H]flunitrazepam from diazepam-sensitive GABA-A benzodiazepine receptor of rat cortical membrane. Put shortly: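 Washed rat cerebral cortex membranes (adult male Sprague-Dawley) in Tris-citrate pH 7.4 with NaCl. [3H]flunitrazepam at about 1 nM final, 2 h at 4 °C, then filtration. Six to eight inhibitor concentrations were used; IC50 came from a sigmoid fit. Three determinations, mean ± SEM.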
Background: In a radioligand displacement assay an active substance lowers the binding of a labelled ligand.

Test [2] has as its target GABA-A receptor; anion channel. As to the kind of experiment: […] from diazepam-insensitive GABA-A benzodiazepine receptor of rat cerebellar membrane.
Test [3] can be described thus: Ratio between diazepam-insensitive (DI) site / diazepam-sensitive (DS) site. Put shortly:
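Rat cerebellar membranes washed five times in 50 mM Tris-citrate pH 7.8 with NaCl. [3H]Ro 15-4513 at about 2 nM final, 60 min at 0–4 °C, then filtration. DS+DI binding was defined by Ro 15-1788 (10 μM) displacement and DI binding as the diazepam (10 μM)-insensitive part. 0.1 nM–1 μM inhibitor; Cheng-Prusoff Ki; duplicate assays, three experiments. Ratio is Ki DI/DS.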

Test [4] addresses GABA-A receptor; anion channel. As to the kind of experiment: […] from diazepam-sensitive GABA-A benzodiazepine receptor of rat cerebellar membrane.

Take `CN1Cc2c(C3=NCCO3)ncn2-c2ccccc2C1=O`: in test [1], the IC50 worked out at 687 nM.

Consider `Cc1noc(-c2ncn3c2CN(Cc2ccccc2)C(=O)c2ccccc2-3)n1`, for which the IC50 in test [2] was more than 10000 nM; in test [1], 34.3 nM.

Turning to `CCOC(=O)c1ncn2c1CN(c1ccc(OC)cc1)C(=O)c1ccccc1-2`, in test [1], the IC50 is more than 1000 nM.

Take `CCOC(=O)c1ncn2c1CN(C)C(=O)c1ccccc1-2`: the Ratio in test [3] amounted to 165.

As for `CN1Cc2c(N=C=S)ncn2-c2ccccc2C1=O`, in test [1], the IC50 stood at 739 nM.

For the molecule `C=CCN1Cc2c(C(=O)OCC)ncn2-c2ccccc2C1=O`, the IC50 in test [1] worked out at 157 nM. Against the preceding molecule, the IC50 is about 4.7-fold lower.

The molecule `COC(=O)Nc1ncn2c1CN(C)C(=O)c1ccccc1-2` displayed an IC50 in test [1] of more than 1000 nM.

Take `Cc1noc(-c2ncn3c2CN(Cc2ccccc2)C(=O)c2c(Cl)cccc2-3)n1`: in test [1], the IC50 was 15.3 nM. Moreover, in test [3], the Ratio came to 101.

For the molecule `Cc1ccc(S(=O)(=O)c2ncn3c2CN(C)C(=O)c2ccccc2-3)cc1`, in test [1], the IC50 is more than 1000 nM.

`CN1Cc2c(NC=O)ncn2-c2ccccc2C1=O`: the IC50 in test [1] is more than 1000 nM.

For `CCCN1Cc2c(C(=O)OCC)ncn2-c2ccccc2C1=O`, in test [1], the IC50 is 238 nM.

As to `CCOC(=O)c1ncn2c1CN(Cc1ccc(OC)cc1OC)C(=O)c1ccccc1-2`, the results for the Ki in test [2] and in test [4] were 127 nM and 5.4 nM, respectively. Besides, the IC50 in test [1] came to 23.2 nM. Also, the Ratio in test [3] is 24.

For `CCOC(=O)c1ncn2c1CN(Cc1ccccc1)C(=O)c1ccccc1-2`, the half-maximal inhibitory concentration (IC50) in test [1] was 9.3 nM. Further, the Ratio in test [3] came out at 75.

Take `CCOC(=O)c1ncn2c1CN(Cc1ccccc1)C(=O)c1c(Cl)cccc1-2`: the IC50 in test [1] was determined as 2.4 nM. Further, in test [3], the Ratio was 51.

Consider `CCOC(=O)c1ncn2c1CNC(=O)c1ccccc1-2`, for which the IC50 in test [1] turned out to be 164 nM.

As for `Cc1nnc(-c2ncn3c2CN(Cc2ccccc2)C(=O)c2ccccc2-3)o1`, the values for the IC50 in test [2] and in test [1] were more than 10000 nM and more than 1000 nM, respectively.

In test [2], `CCOC(=O)c1ncn2c1CN(Cc1ccccc1)C(=O)c1cc(Cl)ccc1-2` showed a Ki of 1.4 nM. In test [1], the IC50 is 37.8 nM. The Ratio in test [3] was 0.8.

`CCOC(=O)c1ncn2c1CN(CCc1ccccc1)C(=O)c1ccccc1-2` displayed an IC50 in test [1] of 340 nM.

In turn, `Cc1noc(-c2ncn3c2CN(Cc2ccccc2)C(=O)c2cc(Cl)ccc2-3)n1` had an IC50 in test [1] of 338 nM. Moreover, in test [3], the Ratio was 1.3.

In the case of `CCOC(=O)c1ncn2c1CN(C)C(=O)c1c(Cl)cccc1-2`, the Ratio in test [3] worked out at 100.

`CC(=O)Nc1ncn2c1CN(C)C(=O)c1ccccc1-2` yielded an IC50 in test [1] of more than 1000 nM.

`CCOC(=O)c1ncn2c1CN(c1ccccc1)C(=O)c1ccccc1-2`: in test [1], the IC50 is more than 1000 nM.

Turning to `CCOC(=O)Nc1ncn2c1CN(C)C(=O)c1ccccc1-2`, the IC50 in test [1] was more than 1000 nM.

A word on the IC50: it is the concentration at which inhibition is half-maximal. As a reminder, the Ki is a measure of affinity in units of concentration, obtained from inhibition or displacement. Low values mean higher affinity, high ones lower affinity.

These data come from ChEMBL document CHEMBL1127087, “Synthesis and structure-activity relationships of 3,5-disubstituted 4,5-dihydro-6H-imidazo[1,5-a][1,4]benzodiazepin-6-ones at diazepam-sensitive and diazepam-insensitive benzodiazepine receptors” (J Med Chem, 1993).
